Source: ChEMBL document CHEMBL4689842, “EUbOPEN Chemogenomics Library wave 1” (2021)

Test system: HEK-293T
Assay: Multiplex assay against HEK293T;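 on Population Tubulin-Different-Phenotype (%): share of the cells with healthy nuclei that show this phenotype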
Type: toxicity, cell-based
Conditions: human
Method in brief: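 Live cells were stained at seeding with Hoechst33342, BioTracker Green Microtubule Cytoskeleton Dye, MitoTracker Red and Annexin V Alexa Fluor 680, then imaged on a CQ1 microscope at 37°C and 5% CO2 after compound addition. CellPathfinder machine-learning gating split cells into Hoechst high-intensity objects or normal cells. Normal cells were split into healthy, pyknosed or fragmented nuclei, and pyknosed cells into mitotic or apoptotic. Tubulin, mitochondrial-mass and membrane-permeability phenotypes are per cents of healthy-nucleus cells.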

[1] = 12 h, 1 µM, compound concentration 1 uM, replicate 1
[2] = 12 h, 1 µM, compound concentration 1 uM, replicate 2
[3] = 12 h, 10 µM, compound concentration 10 uM, replicate 1
[4] = 12 h, 10 µM, compound concentration 10 uM, replicate 2
[5] = 24 h, 1 µM, compound concentration 1 uM, replicate 1
[6] = 24 h, 1 µM, compound concentration 1 uM, replicate 2
[7] = 24 h, 10 µM, compound concentration 10 uM, replicate 1
[8] = 24 h, 10 µM, compound concentration 10 uM, replicate 2
[9] = 48 h, 1 µM, compound concentration 1 uM, replicate 1
[10] = 48 h, 1 µM, compound concentration 1 uM, replicate 2
[11] = 48 h, 10 µM, compound concentration 10 uM, replicate 1
[12] = 48 h, 10 µM, compound concentration 10 uM, replicate 2

O=C1NC(=O)C(c2cnc3ccccn23)=C1c1cn2c3c(cc(F)cc13)CN(C(=O)N1CCCCC1)CC2 [LY-2090314]
Population Apoptotic (%) [1]: 46%
Population Fragmented Nuclei (%) [1]: 8%
Population Healthy Nuclei (%) [1]: 18%
Population Hoechst High Intensity Objects (%) [1]: 16%
Population Membrane Permeable-Phenotype (%) [1]: 10%
Population Mitochondria Different-Phenotype (%) [1]: 93%
Population Mitotic Cells (%) [1]: 53%
Population Normal (%) [1]: 83%
Population Pyknosed Nuclei (%) [1]: 73%
Population Tubulin-Different-Phenotype (%) [1]: 89%
Total Cell Count [1]: 191
Population Apoptotic (%) [2]: 26%
Population Fragmented Nuclei (%) [2]: 6%
Population Healthy Nuclei (%) [2]: 31%
Population Hoechst High Intensity Objects (%) [2]: 7%
Population Membrane Permeable-Phenotype (%) [2]: 16%
Population Mitochondria Different-Phenotype (%) [2]: 51%
Population Mitotic Cells (%) [2]: 73%
Population Normal (%) [2]: 92%
Population Pyknosed Nuclei (%) [2]: 62%
Population Tubulin-Different-Phenotype (%) [2]: 61%
Total Cell Count [2]: 210
Population Apoptotic (%) [3]: 76%
Population Fragmented Nuclei (%) [3]: 8%
Population Healthy Nuclei (%) [3]: 18%
Population Hoechst High Intensity Objects (%) [3]: 17%
Population Membrane Permeable-Phenotype (%) [3]: 0%
Population Mitochondria Different-Phenotype (%) [3]: 100%
Population Mitotic Cells (%) [3]: 23%
Population Normal (%) [3]: 82%
Population Pyknosed Nuclei (%) [3]: 73%
Population Tubulin-Different-Phenotype (%) [3]: 96%
Total Cell Count [3]: 186
Population Apoptotic (%) [4]: 58%
Population Fragmented Nuclei (%) [4]: 6%
Population Healthy Nuclei (%) [4]: 5%
Population Hoechst High Intensity Objects (%) [4]: 8%
Population Membrane Permeable-Phenotype (%) [4]: 14%
Population Mitochondria Different-Phenotype (%) [4]: 85%
Population Mitotic Cells (%) [4]: 41%
Population Normal (%) [4]: 91%
Population Pyknosed Nuclei (%) [4]: 87%
Population Tubulin-Different-Phenotype (%) [4]: 85%
Total Cell Count [4]: 135
Population Apoptotic (%) [5]: 53%
Population Fragmented Nuclei (%) [5]: 13%
Population Healthy Nuclei (%) [5]: 26%
Population Hoechst High Intensity Objects (%) [5]: 17%
Population Membrane Permeable-Phenotype (%) [5]: 6%
Population Mitochondria Different-Phenotype (%) [5]: 93%
Population Mitotic Cells (%) [5]: 46%
Population Normal (%) [5]: 82%
Population Pyknosed Nuclei (%) [5]: 59%
Population Tubulin-Different-Phenotype (%) [5]: 79%
Total Cell Count [5]: 198
Population Apoptotic (%) [6]: 29%
Population Fragmented Nuclei (%) [6]: 5%
Population Healthy Nuclei (%) [6]: 44%
Population Hoechst High Intensity Objects (%) [6]: 6%
Population Membrane Permeable-Phenotype (%) [6]: 8%
Population Mitochondria Different-Phenotype (%) [6]: 42%
Population Mitotic Cells (%) [6]: 70%
Population Normal (%) [6]: 93%
Population Pyknosed Nuclei (%) [6]: 50%
Population Tubulin-Different-Phenotype (%) [6]: 66%
Total Cell Count [6]: 256
Population Apoptotic (%) [7]: 86%
Population Healthy Nuclei (%) [7]: 38%
Population Hoechst High Intensity Objects (%) [7]: 14%
Population Membrane Permeable-Phenotype (%) [7]: 1%
Population Mitotic Cells (%) [7]: 13%
Population Normal (%) [7]: 85%
Population Pyknosed Nuclei (%) [7]: 52%
Total Cell Count [7]: 187
Population Apoptotic (%) [8]: 77%
Population Fragmented Nuclei (%) [8]: 8%
Population Healthy Nuclei (%) [8]: 30%
Population Hoechst High Intensity Objects (%) [8]: 8%
Population Membrane Permeable-Phenotype (%) [8]: 2%
Population Mitochondria Different-Phenotype (%) [8]: 100%
Population Mitotic Cells (%) [8]: 22%
Population Normal (%) [8]: 91%
Population Pyknosed Nuclei (%) [8]: 61%
Population Tubulin-Different-Phenotype (%) [8]: 95%
Total Cell Count [8]: 148
Population Apoptotic (%) [9]: 52%
Population Fragmented Nuclei (%) [9]: 15%
Population Healthy Nuclei (%) [9]: 39%
Population Hoechst High Intensity Objects (%) [9]: 14%
Population Membrane Permeable-Phenotype (%) [9]: 1%
Population Mitochondria Different-Phenotype (%) [9]: 67%
Population Mitotic Cells (%) [9]: 47%
Population Normal (%) [9]: 85%
Population Pyknosed Nuclei (%) [9]: 44%
Population Tubulin-Different-Phenotype (%) [9]: 73%
Total Cell Count [9]: 230
Population Apoptotic (%) [10]: 29%
Population Fragmented Nuclei (%) [10]: 3%
Population Healthy Nuclei (%) [10]: 68%
Population Hoechst High Intensity Objects (%) [10]: 8%
Population Membrane Permeable-Phenotype (%) [10]: 12%
Population Mitochondria Different-Phenotype (%) [10]: 24%
Population Mitotic Cells (%) [10]: 70%
Population Normal (%) [10]: 91%
Population Pyknosed Nuclei (%) [10]: 27%
Population Tubulin-Different-Phenotype (%) [10]: 57%
Total Cell Count [10]: 309
Population Apoptotic (%) [11]: 80%
Population Fragmented Nuclei (%) [11]: 11%
Population Hoechst High Intensity Objects (%) [11]: 12%
Population Membrane Permeable-Phenotype (%) [11]: 0%
Population Mitochondria Different-Phenotype (%) [11]: 99%
Population Mitotic Cells (%) [11]: 19%
Population Normal (%) [11]: 87%
Population Pyknosed Nuclei (%) [11]: 23%
Total Cell Count [11]: 200
Population Apoptotic (%) [12]: 78%
Population Fragmented Nuclei (%) [12]: 7%
Population Healthy Nuclei (%) [12]: 65%
Population Hoechst High Intensity Objects (%) [12]: 5%
Population Membrane Permeable-Phenotype (%) [12]: 5%
Population Mitochondria Different-Phenotype (%) [12]: 95%
Population Mitotic Cells (%) [12]: 21%
Population Normal (%) [12]: 94%
Population Pyknosed Nuclei (%) [12]: 27%
Population Tubulin-Different-Phenotype (%) [12]: 97%
Total Cell Count [12]: 159

Cl.Oc1ccc2c3c1O[C@H]1c4[nH]c5c(c4C[C@@]4(O)[C@@H](C2)N(CC2CC2)CC[C@]314)C[C@@]1(O)[C@H]2Cc3ccc(O)c4c3[C@@]1(CCN2CC1CC1)[C@H]5O4
Population Apoptotic (%) [1]: 47%
Population Fragmented Nuclei (%) [1]: 8%
Population Healthy Nuclei (%) [1]: 45%
Population Hoechst High Intensity Objects (%) [1]: 13%
Population Membrane Permeable-Phenotype (%) [1]: 0%
Population Mitochondria Different-Phenotype (%) [1]: 74%
Population Mitotic Cells (%) [1]: 52%
Population Normal (%) [1]: 86%
Population Pyknosed Nuclei (%) [1]: 45%
Population Tubulin-Different-Phenotype (%) [1]: 46%
Total Cell Count [1]: 294
Population Apoptotic (%) [2]: 10%
Population Fragmented Nuclei (%) [2]: 4%
Population Healthy Nuclei (%) [2]: 38%
Population Hoechst High Intensity Objects (%) [2]: 5%
Population Membrane Permeable-Phenotype (%) [2]: 8%
Population Mitochondria Different-Phenotype (%) [2]: 10%
Population Mitotic Cells (%) [2]: 89%
Population Normal (%) [2]: 94%
Population Pyknosed Nuclei (%) [2]: 56%
Population Tubulin-Different-Phenotype (%) [2]: 12%
Total Cell Count [2]: 128
Population Apoptotic (%) [3]: 40%
Population Fragmented Nuclei (%) [3]: 7%
Population Healthy Nuclei (%) [3]: 49%
Population Hoechst High Intensity Objects (%) [3]: 12%
Population Membrane Permeable-Phenotype (%) [3]: 3%
Population Mitochondria Different-Phenotype (%) [3]: 79%
Population Mitotic Cells (%) [3]: 59%
Population Normal (%) [3]: 87%
Population Pyknosed Nuclei (%) [3]: 43%
Population Tubulin-Different-Phenotype (%) [3]: 33%
Total Cell Count [3]: 253
Population Apoptotic (%) [4]: 7%
Population Fragmented Nuclei (%) [4]: 5%
Population Healthy Nuclei (%) [4]: 45%
Population Hoechst High Intensity Objects (%) [4]: 2%
Population Membrane Permeable-Phenotype (%) [4]: 6%
Population Mitochondria Different-Phenotype (%) [4]: 27%
Population Mitotic Cells (%) [4]: 92%
Population Normal (%) [4]: 97%
Population Pyknosed Nuclei (%) [4]: 48%
Population Tubulin-Different-Phenotype (%) [4]: 22%
Total Cell Count [4]: 294
Population Apoptotic (%) [5]: 43%
Population Fragmented Nuclei (%) [5]: 11%
Population Healthy Nuclei (%) [5]: 38%
Population Hoechst High Intensity Objects (%) [5]: 12%
Population Membrane Permeable-Phenotype (%) [5]: 0%
Population Mitochondria Different-Phenotype (%) [5]: 61%
Population Mitotic Cells (%) [5]: 56%
Population Normal (%) [5]: 87%
Population Pyknosed Nuclei (%) [5]: 50%
Population Tubulin-Different-Phenotype (%) [5]: 37%
Total Cell Count [5]: 307
Population Apoptotic (%) [6]: 6%
Population Fragmented Nuclei (%) [6]: 7%
Population Healthy Nuclei (%) [6]: 53%
Population Hoechst High Intensity Objects (%) [6]: 4%
Population Membrane Permeable-Phenotype (%) [6]: 8%
Population Mitochondria Different-Phenotype (%) [6]: 13%
Population Mitotic Cells (%) [6]: 93%
Population Normal (%) [6]: 95%
Population Pyknosed Nuclei (%) [6]: 39%
Population Tubulin-Different-Phenotype (%) [6]: 26%
Total Cell Count [6]: 164
Population Apoptotic (%) [7]: 35%
Population Fragmented Nuclei (%) [7]: 9%
Population Healthy Nuclei (%) [7]: 58%
Population Hoechst High Intensity Objects (%) [7]: 7%
Population Membrane Permeable-Phenotype (%) [7]: 0%
Population Mitochondria Different-Phenotype (%) [7]: 54%
Population Mitotic Cells (%) [7]: 64%
Population Normal (%) [7]: 92%
Population Pyknosed Nuclei (%) [7]: 32%
Population Tubulin-Different-Phenotype (%) [7]: 30%
Total Cell Count [7]: 308
Population Apoptotic (%) [8]: 11%
Population Fragmented Nuclei (%) [8]: 4%
Population Healthy Nuclei (%) [8]: 73%
Population Hoechst High Intensity Objects (%) [8]: 3%
Population Membrane Permeable-Phenotype (%) [8]: 4%
Population Mitochondria Different-Phenotype (%) [8]: 17%
Population Mitotic Cells (%) [8]: 88%
Population Normal (%) [8]: 96%
Population Pyknosed Nuclei (%) [8]: 22%
Population Tubulin-Different-Phenotype (%) [8]: 23%
Total Cell Count [8]: 399
Population Apoptotic (%) [9]: 43%
Population Fragmented Nuclei (%) [9]: 15%
Population Healthy Nuclei (%) [9]: 44%
Population Hoechst High Intensity Objects (%) [9]: 12%
Population Membrane Permeable-Phenotype (%) [9]: 2%
Population Mitochondria Different-Phenotype (%) [9]: 29%
Population Mitotic Cells (%) [9]: 56%
Population Normal (%) [9]: 87%
Population Pyknosed Nuclei (%) [9]: 39%
Population Tubulin-Different-Phenotype (%) [9]: 31%
Total Cell Count [9]: 368
Population Apoptotic (%) [10]: 10%
Population Fragmented Nuclei (%) [10]: 6%
Population Healthy Nuclei (%) [10]: 77%
Population Hoechst High Intensity Objects (%) [10]: 3%
Population Membrane Permeable-Phenotype (%) [10]: 10%
Population Mitochondria Different-Phenotype (%) [10]: 7%
Population Mitotic Cells (%) [10]: 89%
Population Normal (%) [10]: 96%
Population Pyknosed Nuclei (%) [10]: 15%
Population Tubulin-Different-Phenotype (%) [10]: 23%
Total Cell Count [10]: 260
Population Apoptotic (%) [11]: 29%
Population Fragmented Nuclei (%) [11]: 10%
Population Healthy Nuclei (%) [11]: 69%
Population Hoechst High Intensity Objects (%) [11]: 9%
Population Membrane Permeable-Phenotype (%) [11]: 2%
Population Mitochondria Different-Phenotype (%) [11]: 23%
Population Mitotic Cells (%) [11]: 70%
Population Normal (%) [11]: 90%
Population Pyknosed Nuclei (%) [11]: 19%
Population Tubulin-Different-Phenotype (%) [11]: 21%
Total Cell Count [11]: 462
Population Apoptotic (%) [12]: 14%
Population Fragmented Nuclei (%) [12]: 5%
Population Healthy Nuclei (%) [12]: 83%
Population Hoechst High Intensity Objects (%) [12]: 2%
Population Membrane Permeable-Phenotype (%) [12]: 3%
Population Mitochondria Different-Phenotype (%) [12]: 5%
Population Mitotic Cells (%) [12]: 85%
Population Normal (%) [12]: 97%
Population Pyknosed Nuclei (%) [12]: 10%
Population Tubulin-Different-Phenotype (%) [12]: 16%
Total Cell Count [12]: 731
